Measured values reported in ChEMBL document CHEMBL2163323, “Characterization and solubilization of pyrrole-imidazole polyamide aggregates” (J Med Chem, 2012).

Assays:
[1] = Solubility of the compound in 0.1 % DMSO/PBS solution at 4 uM after 2 hrs by HPLC analysis; format: physicochemical; settings: buffer
Procedure, shortened: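 A 4 mM DMSO stock was diluted 1000× into PBS, vortexed, sonicated 20 min at 25 °C and equilibrated 2 h at room temperature. After centrifugation for 20 min, the supernatant was analysed by HPLC at 310 nm against a standard curve. Maximum concentration was estimated from quantitation of the stock in 0.1% DMSO/water. Values are SD of ≥3 independent measurements.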

[2] = Solubility of the compound in 0.1 % DMSO/PBS solution assessed as radius of the aggregate particle at 4 uM measured over 10 mins by dynamic light scattering method; format: physicochemical; settings: buffer
Procedure, shortened: (§1)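 DMSO stocks (1, 4, 10 mM) were centrifuged, then diluted 1000× into PBS (final 0.1% DMSO). Dynamic light scattering used a 659 nm laser at a 90° angle and 25 °C, with 10–15 s acquisitions over 10 min. Radius came from a cumulant fit of averaged autocorrelation functions at the lowest concentration giving 3× buffer signal. Values are SD of ≥3 independent measurements.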

[3] = Solubility of the compound in 0.1 % DMSO/PBS solution at 4 uM after 2 hrs by HPLC analysis in presence of 35 mM dextrose; format: physicochemical; settings: buffer
Procedure, shortened: (§2)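 The 4 mM DMSO stock was diluted 1000× into PBS containing 35 mM dextrose, 5 mM γCD, 50 mM HpβCD or 6 mg/mL hypromellose. Samples were sonicated 20 min at 25 °C, equilibrated 2 h at room temperature and centrifuged. The soluble fraction was measured by HPLC peak area at 310 nm against a standard curve. Values are SD of ≥3 independent measurements.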

[4] = Solubility of the compound in 0.1 % DMSO/PBS solution at 4 uM after 2 hrs by HPLC analysis in presence of 5 mM gamma-cyclodextrin; format: physicochemical; settings: buffer; procedure, shortened: as §2
[5] = Solubility of the compound in 0.1 % DMSO/PBS solution at 4 uM after 2 hrs by HPLC analysis in presence of 6 mg/ml hypromellose; format: physicochemical; settings: buffer; procedure, shortened: as §2
[6] = Solubility of the compound in 0.1 % DMSO/PBS solution assessed as radius of the aggregate particle at 1 uM measured over 10 mins by dynamic light scattering method; format: physicochemical; settings: buffer; procedure, shortened: as §1
Plasma [7] = experiment: Drug uptake in C57Bl/6 mouse plasma at 120 nmol, ip in 1 % DMSO/80 mM HPbeta-CD/PBS vehicle measured after 24 hrs; format: ADME, organism-based; settings: in vivo
Procedure, shortened: (§3)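 C57bl/6 mice, 8–12 weeks old, received an IP injection of 200 μL PBS containing 120 nmol compound in the stated vehicle. Under isoflurane, blood was drawn retro-orbitally at three time points. Plasma from four mice was pooled (5 μL each), precipitated with methanol, spiked with Boc-Py-OMe as internal control, and quantified by HPLC at 310 nm against a standard curve.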

[8] = Plasma concentration of compound in C57Bl/6 mouse at 120 nmol, ip in 1 % DMSO/80 mM HPbeta-CD/PBS vehicle measured after 1.5 hrs; format: ADME, organism-based; procedure, shortened: as §3
[9] = Solubility of the compound in 0.1 % DMSO/PBS solution at 4 uM after 2 hrs by HPLC analysis in presence of 50 mM 2-hydroxypropyl-beta-cyclodextrin; format: physicochemical; settings: buffer; procedure, shortened: as §2
[10] = Plasma concentration of compound in C57Bl/6 mouse at 120 nmol, ip in 20 % DMSO/PBS vehicle measured after 1.5 hrs; format: ADME, organism-based; procedure, shortened: as §3
Plasma [11] = experiment: Drug uptake in C57Bl/6 mouse plasma at 120 nmol, ip in 20 % DMSO/PBS vehicle measured after 24 hrs; format: ADME, organism-based; settings: in vivo; procedure, shortened: as §3
A549 [12] = experiment: Drug uptake in human A549 cells incubated with mouse plasma isolated 4.5 hr post administration with compound measured after 16 hrs by confocal microscopy; format: ADME, cell-based
Procedure, shortened: (§4)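 A549 cells were seeded at 100k cells/mL in F-12K/10% FBS and allowed to adhere for 18 h at 37 °C in 5% CO2. Medium was replaced with 200 μL fresh medium plus 20 μL plasma. The plasma came from mice given 120 nmol IP in 20% DMSO/80 mM HpβCD/PBS. After 16 h, live cells were imaged by confocal microscopy (63× oil objective, fluorescein filters).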

[13] = Solubility of the compound in 20 % DMSO/PBS; format: physicochemical; settings: buffer
A549 [14] = experiment: Drug uptake in human A549 cells incubated with mouse plasma isolated 1.5 hr post administration with compound measured after 16 hrs by confocal microscopy; format: ADME, cell-based; procedure, shortened: as §4

Row | Structure (SMILES) | solubility [1] | Activity [2] | other results
1 | CC(=O)N[C@@H](CNC(=O)c1cc(NC(=O)c2cc(NC(=O)c3cc(NC(=O)c4nccn4C)cn3C)cn2C)cn1C)CC(=O)Nc1cn(C)c(C(=O)Nc2cc(C(=O)Nc3cc(C(=O)Nc4cc(C(=O)NCCCN(C)CCCNC(=O)c5cccc(C(=O)O)c5)n(C)c4)n(C)c3)n(C)c2)n1 | Insoluble | 74 nm | 
2 | CN(CCCNC(=O)c1cccc(C(=O)O)c1)CCCNC(=O)c1cc(NC(=O)c2cc(NC(=O)c3cc(NC(=O)c4nc(NC(=O)C[C@H](CNC(=O)c5cc(NC(=O)c6cc(NC(=O)c7cc(NC(=O)c8nccn8C)cn7C)cn6C)cn5C)NC(=O)c5ccccc5)cn4C)cn3C)cn2C)cn1C | Insoluble | 127 nm | Activity [6]: 87 nm
3 | CN(CCCNC(=O)c1cc(NC(=O)c2cc(NC(=O)c3cc(NC(=O)c4nc(NC(=O)C[C@@H](N)CNC(=O)c5cc(NC(=O)c6cc(NC(=O)c7cc(NC(=O)c8nccn8C)cn7C)cn6C)cn5C)cn4C)cn3C)cn2C)cn1C)CCCNC(=S)Nc1ccc(-c2c3ccc(=O)cc-3oc3cc(O)ccc23)c(C(=O)O)c1 |  |  | Activity [6]: 294 nm
4 | CN(CCCNC(=O)c1cc(NC(=O)c2cc(NC(=O)c3cc(NC(=O)c4nc(NC(=O)C[C@H](CNC(=O)c5cc(NC(=O)c6cc(NC(=O)c7cc(NC(=O)c8nccn8C)cn7C)cn6C)cn5C)NC(=O)c5ccccc5)cn4C)cn3C)cn2C)cn1C)CCCNC(=S)Nc1ccc(-c2c3ccc(=O)cc-3oc3cc(O)ccc23)c(C(=O)O)c1 |  |  | Activity [6]: 147 nm
5 | CC(=O)N[C@@H](CNC(=O)c1cc(NC(=O)c2cc(NC(=O)c3nc(NC(=O)c4nccn4C)cn3C)cn2C)cn1C)CC(=O)Nc1cc(C(=O)Nc2cc(C(=O)Nc3cc(C(=O)Nc4cc(C(=O)NCCCN(C)CCCNC(=O)c5cccc(C(=O)O)c5)n(C)c4)n(C)c3)n(C)c2)n(C)c1 | Insoluble | 100 nm | solubility [9]: soluble
6 | CN(CCCNC(=O)c1cccc(C(=O)O)c1)CCCNC(=O)c1cc(NC(=O)c2cc(NC(=O)c3cc(NC(=O)c4cc(NC(=O)C[C@H](CNC(=O)c5cc(NC(=O)c6cc(NC(=O)c7nc(NC(=O)c8nccn8C)cn7C)cn6C)cn5C)NC(=O)c5ccccc5)cn4C)cn3C)cn2C)cn1C | Insoluble | 176 nm | solubility [9]: soluble; Activity [6]: 123 nm
7 | CN(CCCNC(=O)c1cc(NC(=O)c2cc(NC(=O)c3cc(NC(=O)c4cc(NC(=O)[C@H](N)CCNC(=O)c5cc(NC(=O)c6cc(NC(=O)c7nc(NC(=O)c8nccn8C)cn7C)cn6C)cn5C)cn4C)cn3C)cn2C)cn1C)CCCNC(=S)Nc1ccc(-c2c3ccc(=O)cc-3oc3cc(O)ccc23)c(C(=O)O)c1 |  |  | Drug uptake (A549 [12]): Not Active; solubility [13]: Insoluble; Drug uptake (A549 [14]): Active
8 | CN(CCCNC(=O)c1cccc(C(=O)O)c1)CCCNC(=O)c1cc(NC(=O)c2cc(NC(=O)c3cc(NC(=O)c4nc(NC(=O)[C@H](N)CCNC(=O)c5cc(NC(=O)c6cc(NC(=O)c7cc(NC(=O)c8nccn8C)cn7C)cn6C)cn5C)cn4C)cn3C)cn2C)cn1C | Insoluble | 182 nm | 

The next lines start with results.

Row | solubility [1] | Activity [2] | Structure (SMILES) | other results
9 | Insoluble | 197 nm | Cn1cc2cc1C(=O)NCCCC(=O)Nc1cn(C)c(n1)C(=O)Nc1cn(C)c(n1)C(=O)Nc1cc(n(C)c1)C(=O)Nc1cc(n(C)c1)C(=O)NC[C@H](N)CC(=O)Nc1cc(n(C)c1)C(=O)Nc1cc(n(C)c1)C(=O)Nc1cc(n(C)c1)C(=O)N2 | solubility [3]: Insoluble; solubility [4]: soluble; solubility [5]: soluble
10 | Insoluble | 347 nm | Cn1cc2cc1C(=O)NC[C@H](N)CC(=O)Nc1cc(n(C)c1)C(=O)Nc1cc(n(C)c1)C(=O)Nc1cc(n(C)c1)C(=O)Nc1cc(n(C)c1)C(=O)NC[C@H](N)CC(=O)Nc1cn(C)c(n1)C(=O)Nc1cn(C)c(n1)C(=O)Nc1cc(n(C)c1)C(=O)N2 | 
11 | Insoluble | 182 nm | CC(=O)N[C@H]1CNC(=O)c2cc(cn2C)NC(=O)c2cc(cn2C)NC(=O)c2nc(cn2C)NC(=O)c2nc(cn2C)NC(=O)C[C@@H](NC(C)=O)CNC(=O)c2cc(cn2C)NC(=O)c2cc(cn2C)NC(=O)c2cc(cn2C)NC(=O)c2cc(cn2C)NC(=O)C1 | 
12 | Insoluble | 124 nm | CN(CCCNC(=O)c1cccc(C(=O)O)c1)CCCNC(=O)c1cc(NC(=O)c2cc(NC(=O)c3cc(NC(=O)c4cc(NC(=O)[C@H](N)CCNC(=O)c5cc(NC(=O)c6cc(NC(=O)c7nc(NC(=O)c8nccn8C)cn7C)cn6C)cn5C)cn4C)cn3C)cn2C)cn1C | Drug uptake (Plasma [7]): Not Active; concentration at 1.5 h [8]: 13 µM; solubility [3]: Insoluble; solubility [4]: soluble; solubility [5]: soluble; solubility [9]: soluble; concentration at 1.5 h [10]: 13 µM; Drug uptake (Plasma [11]): Not Active
13 | Insoluble | 108 nm | CN(CCCNC(=O)c1cccc(C(=O)O)c1)CCCNC(=O)c1cc(NC(=O)c2cc(NC(=O)c3cc(NC(=O)c4cc(NC(=O)C[C@@H](N)CNC(=O)c5cc(NC(=O)c6cc(NC(=O)c7nc(NC(=O)c8nccn8C)cn7C)cn6C)cn5C)cn4C)cn3C)cn2C)cn1C | solubility [9]: soluble
14 | Insoluble | 104 nm | CN(CCCNC(=O)c1cccc(C(=O)O)c1)CCCNC(=O)c1cc(NC(=O)c2cc(NC(=O)c3cc(NC(=O)c4nc(NC(=O)C[C@@H](N)CNC(=O)c5cc(NC(=O)c6cc(NC(=O)c7cc(NC(=O)c8nccn8C)cn7C)cn6C)cn5C)cn4C)cn3C)cn2C)cn1C | 
